Among the data in ChEMBL document CHEMBL1158154, “Design and synthesis of novel 2-pyridone peptidomimetic falcipain 2/3 inhibitors” (Bioorg Med Chem Lett, 2008) are IC50 values, retold here.

For orientation: pIC50 means the IC50 on a negative log10 scale, so that one unit is a factor of ten.

The structures appear in SMILES notation. pIC50: −log10 of the molar value.

Assay [1] has as its target T1, Cysteine protease falcipain-3 (Plasmodium falciparum, UniProt Q9NBA7).
T1 sequence (Q9NBA7 whole entry): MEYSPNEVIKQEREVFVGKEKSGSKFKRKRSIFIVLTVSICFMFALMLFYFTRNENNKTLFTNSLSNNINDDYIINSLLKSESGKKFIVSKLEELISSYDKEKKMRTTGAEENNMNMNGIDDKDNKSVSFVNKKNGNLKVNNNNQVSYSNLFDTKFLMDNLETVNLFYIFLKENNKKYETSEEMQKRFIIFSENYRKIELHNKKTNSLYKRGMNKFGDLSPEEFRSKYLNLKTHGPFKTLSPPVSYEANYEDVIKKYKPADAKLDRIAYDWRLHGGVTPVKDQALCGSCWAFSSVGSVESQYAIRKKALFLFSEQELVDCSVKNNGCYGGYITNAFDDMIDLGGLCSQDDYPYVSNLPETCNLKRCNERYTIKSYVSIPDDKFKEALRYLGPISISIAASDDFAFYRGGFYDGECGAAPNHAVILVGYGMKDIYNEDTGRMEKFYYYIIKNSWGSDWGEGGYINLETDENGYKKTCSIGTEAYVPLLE
In words: Inhibition of Plasmodium falciparum recombinant falcipain-3.

Assay [2] has as its system Plasmodium falciparum. The assay is described as follows: Antimalarial activity against Plasmodium falciparum Itg2 in human erythrocytes by [3H]hypoxanthine uptake. It counts as functional, organism-based.
Assay [3] has as its system Plasmodium falciparum. In words: Antimalarial activity against chloroquine-resistant Plasmodium falciparum TM6 in human erythrocytes by [3H]hypoxanthine uptake. It counts as functional, organism-based. In a few lines: (§1)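 P. falciparum kept in continuous culture in human erythrocytes; compounds tested in triplicate on parasite-infected red cells. Growth read as parasite [3H]-hypoxanthine incorporation, and IC50 derived from it. TM6 is a chloroquine-resistant strain and 3D7 a chloroquine-sensitive strain.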

The subject of assay [4] is Plasmodium falciparum. The assay is described as follows: Antimalarial activity against chloroquine-sensitive Plasmodium falciparum 3D7 in human erythrocytes by [3H]hypoxanthine uptake. It counts as functional, organism-based. In a few lines:
as §1

Another assay concerns the target T2, Falcipain 2 (Plasmodium falciparum, UniProt Q9N6S8).
T2 sequence (Q9N6S8 whole entry): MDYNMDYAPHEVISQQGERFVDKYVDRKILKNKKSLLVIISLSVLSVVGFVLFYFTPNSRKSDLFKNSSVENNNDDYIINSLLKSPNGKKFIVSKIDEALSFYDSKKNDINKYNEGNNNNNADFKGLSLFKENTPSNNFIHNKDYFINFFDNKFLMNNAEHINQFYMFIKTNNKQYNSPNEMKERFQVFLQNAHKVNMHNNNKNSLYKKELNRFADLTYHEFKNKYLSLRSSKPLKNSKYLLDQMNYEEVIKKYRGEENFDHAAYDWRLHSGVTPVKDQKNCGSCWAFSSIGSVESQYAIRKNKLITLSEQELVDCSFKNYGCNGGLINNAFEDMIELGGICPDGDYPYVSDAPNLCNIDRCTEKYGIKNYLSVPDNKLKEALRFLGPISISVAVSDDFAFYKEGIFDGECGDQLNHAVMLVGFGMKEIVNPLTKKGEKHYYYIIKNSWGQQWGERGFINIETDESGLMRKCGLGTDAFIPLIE
The assay is described as follows: Inhibition of Plasmodium falciparum recombinant falcipain-2.

In the case of `CC(C)C[C@H](NC(=O)N1CCOCC1)C(=O)N[C@H](/C=C/S(=O)(=O)c1ccccc1)CCc1ccccc1`, the pIC50 in assay [1] was 7.68; in the assay with Plasmodium falciparum [2], 8.52.

As to `O=C[C@H](Cc1ccccc1)n1cccc(NC(=O)OCc2ccccc2)c1=O`, the pIC50 in the assay with Plasmodium falciparum [3] was 4.44; with Plasmodium falciparum [4], 4.43.

In the case of `O=C(Nc1cccn([C@H](/C=C/S(=O)(=O)c2ccccc2)CCc2ccccc2)c1=O)OCc1ccccc1`, the figures for the pIC50 in the assay on Plasmodium falciparum [3] and in the assay on Plasmodium falciparum [4] were 5.05 and 5.24, respectively.

For `O=C[C@H](CCc1ccccc1)n1cccc(NC(=O)OCc2ccccc2)c1=O`, the pIC50 in assay [1] is less than 4.60; in the assay on Plasmodium falciparum [3], 4.64; on Falcipain 2 it was 4.96; in the assay on Plasmodium falciparum [4], 4.51.

Consider `COC(=O)/C=C/[C@H](CCc1ccccc1)n1cccc(NC(=O)OCc2ccccc2)c1=O`, for which the negative-log IC50 (pIC50) in assay [1] is less than 4.60; in the assay with Plasmodium falciparum [3], 4.45; on Falcipain 2, 4.72; in the assay on Plasmodium falciparum [4], 4.55.

Regarding `O=C(Nc1cccn([C@H](/C=C/S(=O)(=O)c2ccccc2)Cc2ccccc2)c1=O)OCc1ccccc1`, the pIC50 in the assay on Plasmodium falciparum [3] was 4.44; with Plasmodium falciparum [4] it was 4.45.
